# The source made the active and inactive calls. The calls are words filed in the database; no cut-off is given here.
# Assays:
# HeLa [1] = assay: Induction of apoptosis in human HeLa cells assessed as late necrotic cells at 25 uM after 24 hrs using Annexin-V/PI staining by flow cytometry (reference value: 3.70 %); assay type: functional
# HeLa [2] = assay: Induction of apoptosis in human HeLa cells assessed as reduction in Mcl-1 expression at 25 uM after 24 hrs by Western blot analysis; assay type: functional, cell-based
# Method in brief: (§1)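 HeLa cells treated 24 or 48 h at 25 µM, then lysed. 20 µg protein per lane was run on SDS-PAGE and transferred to PVDF. Membranes were probed 2 h at room temperature for cleaved caspase-9, caspase-3, cleaved PARP, Bcl-2, Mcl-1 or Bax, with peroxidase secondary antibody and ECL. β-Actin reprobe served as loading control.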
# HeLa [3] = assay: Induction of apoptosis in human HeLa cells at 6.2 to 50 uM using Annexin-V/PI staining by flow cytometry; assay type: functional, cell-based; settings: TDE = time-dependent effect
# HeLa [4] = assay: Cell cycle arrest in human HeLa cells assessed as accumulation at G2/M phase at 10 to 25 uM after 24 hrs by flow cytometry; assay type: functional, cell-based
# Method in brief: (§2)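 5×10^5 HeLa or Jurkat cells exposed to graded compound concentrations for 24 h. Cells were fixed in ice-cold 70% ethanol, lysed with RNase A/0.1% Triton X-100 buffer and stained with propidium iodide. DNA content was read by flow cytometry. Phase percentages are mean ± SEM of three independent experiments.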
# PBL = assay: Cytotoxicity against PHA-stimulated human PBLs assessed as reduction in cell growth; assay type: cell-based
# Method in brief: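 Peripheral blood lymphocytes from healthy donors, tested either resting (no PHA) or PHA-stimulated. Value is the concentration reducing cell growth by 50%, mean ± SEM of three separate experiments.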
# HeLa [5] = assay: Induction of apoptosis in human HeLa cells assessed as reduction in Mcl-1 expression at 25 uM after 48 hrs by Western blot analysis; assay type: functional, cell-based; method in brief: as §1
# A549 = assay: Antiproliferative activity against human A549 cells assessed as reduction in cell viability after 72 hrs by MTT assay; assay type: functional, cell-based; settings: A549, 72 h
# Method in brief: (§3)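 Cells kept in RPMI-1640 (Jurkat, SEM, RS4;11) or DMEM (A549, HeLa, IGROV-1, HT-29) with 10% FBS plus penicillin/streptomycin. 8×10^3 cells per well were left 18 h at 37 °C in 5% CO2. Medium was then replaced with fresh medium holding graded compound concentrations from 10 mM DMSO stocks. Cells were incubated 72 h and viability read by MTT. IC50 is the mean ± SEM from dose–response curves of at least three independent experiments.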
# HeLa [6] = assay: Induction of apoptosis in human HeLa cells assessed as ROS production at 6.2 to 50 uM after 24 to 48 hrs using H2-DCFDA -based flow cytometry relative to control; assay type: functional, cell-based
# Method in brief: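 HeLa cells incubated 24 or 48 h at the indicated concentrations, stained with H2-DCFDA and analysed by flow cytometry. Data are mean ± SEM of three independent experiments.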
# LoVo = assay: Antiproliferative activity against human LoVo cells assessed as reduction in cell viability after 72 hrs by MTT assay; assay type: functional, cell-based
# HeLa [7] = assay: Induction of apoptosis in human HeLa cells after 24 to 48 hrs using Annexin-V/PI staining by flow cytometry; assay type: functional, cell-based
# HeLa [8] = assay: Antiproliferative activity against human HeLa cells assessed as reduction in cell viability after 72 hrs by MTT assay; assay type: functional, cell-based; method in brief: as §3
# HeLa [9] = assay: Effect on cell morphology in human HeLa cells at 25 uM after 24 hrs using phalloidin staining by confocal microscopy; assay type: functional, cell-based
# Method in brief: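 After 24 h at 25 µM, HeLa cells were stained with anti-PCM1 and Alexa-conjugated secondary antibody, with phalloidin-tetramethylrhodamine B for actin and DAPI for nuclei. Cells were imaged by confocal microscopy at 60×.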
# Tubulin [10] = target: T1, Tubulin (Bos taurus, UniProt Q6B856+Q862L2+Q862F3); assay: Inhibition of bovine brain tubulin assessed as extent of assembly preincubated for 15 mins by turbidimetry
# Method in brief: (§4)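 Bovine brain tubulin at 10 µM (1.0 mg/mL) in 0.8 M monosodium glutamate pH 6.6 with 4% DMSO and varying compound was preincubated 15 min at 30 °C, then chilled. GTP was added to 0.4 mM final and the temperature jumped from 0 to 30 °C. Turbidity was followed at 350 nm, scoring either maximum rate or extent of assembly at 20 min.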
# [11] = Antiproliferative activity against human RS4:11 cells assessed as reduction in cell viability after 72 hrs by MTT assay; assay type: functional, cell-based; settings: RS4-11, 72 h; method in brief: as §3
# HeLa [12] = assay: Cell cycle arrest in human HeLa cells assessed as accumulation at G2/M phase at 25 uM after 24 hrs by flow cytometry; assay type: functional; method in brief: as §2
# Tubulin (Bos taurus) = Tubulin (Bos taurus) (UniProt Q6B856+Q862L2+Q862F3); assay: Displacement of [3H]colchicine from bovine brain tubulin at 500 uM after 10 mins by liquid scintillation counting
# Tubulin [13] = target: T1, Tubulin; assay: Inhibition of bovine brain tubulin assessed as rate of assembly preincubated for 15 mins by turbidimetry; method in brief: as §4
# CCRF-CEM = assay: Antiproliferative activity against human CEM cells assessed as reduction in cell viability after 72 hrs by MTT assay; assay type: functional, cell-based
# HeLa [14] = assay: Cell cycle arrest in human HeLa cells assessed as accumulation at G2/M phase after 24 hrs by flow cytometry; assay type: functional, cell-based; method in brief: as §2
# HT-29 = assay: Antiproliferative activity against human HT-29 cells assessed as reduction in cell viability after 72 hrs by MTT assay; assay type: functional, cell-based; settings: HT-29, 72 h; method in brief: as §3
# HeLa [15] = assay: Induction of apoptosis in human HeLa cells assessed as mitochondrial membrane depolarization at 6.2 to 50 uM using JC-1 staining-based fluorescence assay; assay type: functional, cell-based; settings: TDE = time-dependent effect
# Method in brief: (§5)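 Mitochondrial membrane potential was read with the JC-1 dye in HeLa cells after 24 or 48 h at graded concentrations. Data are mean ± SEM of three independent experiments.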
# HeLa [16] = assay: Induction of apoptosis in human HeLa cells assessed as reduction in Bcl-2 expression at 25 uM after 48 hrs by Western blot analysis; assay type: functional, cell-based; method in brief: as §1
# HeLa [17] = assay: Induction of apoptosis in human HeLa cells assessed as early apoptotic cells at 25 uM after 24 hrs using Annexin-V/PI staining by flow cytometry (reference value: 5.26 %); assay type: functional
# HeLa [18] = assay: Downregulation of phosphorylated form of cdc25c protein level in human HeLa cells at 25 uM after 24 hrs by Western blot analysis; assay type: functional, cell-based
# Method in brief: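 HeLa cells treated 24 or 48 h at 25 µM, then washed in PBS and lysed 30 min on ice. 20 µg protein per lane was resolved on 7.5–15% SDS-PAGE and blotted to PVDF. Blots were probed for cyclin B, p-cdc2 Tyr15, cdc25C and γH2A.X, with β-actin reprobe as loading control and ECL detection.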
# Jurkat = assay: Cell cycle arrest in human Jurkat cells assessed as accumulation at G2/M phase after 24 hrs by flow cytometry; assay type: functional, cell-based; method in brief: as §2
# [19] = Antiproliferative activity against human SEM cells assessed as reduction in cell viability after 72 hrs by MTT assay; assay type: functional, cell-based; method in brief: as §3
# HeLa [20] = assay: Induction of apoptosis in human HeLa cells assessed as reduction in Bcl-2 expression at 25 uM after 24 hrs by Western blot analysis; assay type: functional, cell-based; method in brief: as §1
# HeLa [21] = assay: Induction of apoptosis in human HeLa cells assessed as mitochondrial membrane depolarization after 24 to 48 hrs using JC-1 staining-based fluorescence assay; assay type: functional, cell-based; method in brief: as §5
# IGROV-1 = assay: Antiproliferative activity against human IGROV1 cells assessed as reduction in cell viability after 72 hrs by MTT assay; assay type: functional, cell-based; settings: IGROV-1, 72 h; method in brief: as §3
SMILES,Activity (HeLa [1]) [%],Activity (HeLa [2]),Activity (HeLa [3]),Activity (HeLa [4]),IC50 (PBL) [µM],Activity (HeLa [5]),IC50 (A549) [µM],Activity (HeLa [6]),IC50 (LoVo) [µM],Activity (HeLa [7]),IC50 (HeLa [8]) [µM],Activity (HeLa [9]),IC50 (Tubulin [10]) [µM],IC50 [11] [µM],Activity (HeLa [12]) [%],inhibition (Tubulin (Bos taurus)) [%],IC50 (Tubulin [13]) [µM],IC50 (CCRF-CEM) [µM],Activity (HeLa [14]),IC50 (HT-29) [µM],further results
COc1ccc2c(c1OC)C(=O)O[C@@H]2[C@H]1c2c(c(C)c3c(c2OC)OCO3)CCN1C,17.1,Active,tde,Active,> 200,Active,> 100,Active,66.3,Dose-dependent effect,5.2,Active,> 400,15.8,>80,39,220,8.8,Dose-dependent effect,34,Activity (HeLa [15]): tde; Activity (HeLa [16]): Active; Activity (HeLa [17]): 12.5%; Activity (HeLa [18]): Active; Activity (Jurkat): Dose-dependent effect; IC50 [19]: 4.3 µM; Activity (HeLa [20]): Active; Activity (HeLa [21]): Dose-dependent effect; IC50 (IGROV-1): 62.4 µM
COc1ccc2c(c1OC)C(=O)O[C@@H]2[C@H]1c2c(c(-c3ccc(C)cc3)c3c(c2OC)OCO3)CCN1C,11.1,inactive,tde,Active,> 200,Active,22.2,Active,41.8,Dose-dependent effect,12.8,Active,120,16.4,>80,64,45,11.8,Dose-dependent effect,24.9,Activity (HeLa [15]): tde; Activity (HeLa [16]): Active; Activity (HeLa [17]): 14.3%; Activity (HeLa [18]): Active; Activity (Jurkat): Dose-dependent effect; IC50 [19]: 7.4 µM; Activity (HeLa [20]): inactive; Activity (HeLa [21]): Dose-dependent effect; IC50 (IGROV-1): 66.3 µM
COc1ccc2c(c1OC)C(=O)O[C@@H]2[C@H]1c2c(c(Br)c3c(c2OC)OCO3)CCN1C,53.7,Active,tde,Active,92.2,Active,73.9,Active,42.8,Dose-dependent effect,2.6,Active,> 400,1.4,>80,34,> 400,2.8,Dose-dependent effect,18.7,Activity (HeLa [15]): tde; Activity (HeLa [16]): Active; Activity (HeLa [17]): 57.3%; Activity (HeLa [18]): Active; Activity (Jurkat): Dose-dependent effect; IC50 [19]: 1.8 µM; Activity (HeLa [20]): Active; Activity (HeLa [21]): Dose-dependent effect; IC50 (IGROV-1): 78.2 µM
